From ChEMBL document CHEMBL1139894, “Withanolides with phytotoxic activity from Jaborosa caulescens var. caulescens and J. caulescens var. bipinnatifida 1” (2007) come the findings set out here.

Common to all, as to assay type: functional
Experiment [1] relates to Lactuca sativa. The experiment can be described thus: Phytotoxic activity against Latuca sativa assessed as radicle length elongation at 15 ppm. In a few lines: (§1)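 Radicle length of treated seedlings was compared with untreated controls and reported as the percentage difference from the control, which is set to zero. Negative values mean inhibition and positive values mean stimulation. Germination and root length were also compared between treated and control seeds using Student's t-test (p < 0.05).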

Experiment [2] has as its system Lactuca sativa. The experiment can be described thus: Phytotoxic activity against Latuca sativa assessed as radicle length elongation at 150 ppm. The essentials:
as §1

The test system of experiment [3] is Lactuca sativa. The experiment can be described thus: Phytotoxic activity against Latuca sativa assessed as radicle length elongation at 400 ppm. In a few lines:
as §1

In experiment [4] the test system is Avena sativa. The experiment in a line: Phytotoxic activity against Avena sativa assessed as radicle length elongation at 15 ppm. In a few lines:
as §1

The test system of experiment [5] is Avena sativa. The experiment can be described thus: Phytotoxic activity against Avena sativa assessed as radicle length elongation at 150 ppm. The essentials:
as §1

In experiment [6] the test system is Avena sativa. The experiment in a line: Phytotoxic activity against Avena sativa assessed as radicle length elongation at 400 ppm. The essentials:
as §1

As to `CC1=C(C)C(=O)O[C@@H]([C@H]2CO[C@@]3(O)C[C@H]4[C@@H](C[C@H]5O[C@]56CC=CC(=O)[C@]46C)[C@@H]4CC[C@]2(O)[C@]43C)C1` [JABOROSALACTONE], the Activity in the experiment with Lactuca sativa [1] was -1.6%; with Lactuca sativa [2], -46.2%; in the experiment with Lactuca sativa [3], -58.6%; in the experiment on Avena sativa [4], -13.9%; in the experiment with Avena sativa [5], 2.4%; with Avena sativa [6], -36.5%.
In the case of `CC1=C(C)[C@H]([C@H]2O[C@@]3(O)C[C@H]4[C@@H](C[C@H]5O[C@]56CC=CC(=O)[C@]46C)[C@@H]4CC[C@@](O)([C@@H]2C)[C@]43C)OC1=O` [TRECHONOLIDE A], the Activity in the experiment with Lactuca sativa [1] is given as 3.7%; in the experiment with Lactuca sativa [2], -8.4%; in the experiment on Lactuca sativa [3], 2.5%; in the experiment with Avena sativa [4], 2.5%; with Avena sativa [5], -11.7%; in the experiment with Avena sativa [6] it was 4%.
Turning to `CC1=C(C)[C@H]([C@H]2O[C@@]3(O)C[C@H]4[C@@H](C[C@@H](O)[C@@]5(O)CC=CC(=O)[C@]45C)[C@@H]4CC[C@@](O)([C@@H]2C)[C@]43C)OC1=O` [JABOROTETROL], the Activity is on record as -3.9% in the experiment on Lactuca sativa [1]; -5.5% in the experiment with Lactuca sativa [2]; -4% in the experiment with Lactuca sativa [3]; -10.2% with Avena sativa [4]; 2.7% in the experiment on Avena sativa [5]; -5.9% with Avena sativa [6].
In the case of `CCO[C@@]12C[C@H]3[C@@H](C[C@@H](O)[C@@]4(Cl)CC=CC(=O)[C@]34C)[C@@H]3CC[C@@](O)([C@H](C)[C@@H]([C@@H]4OC(=O)C(C)=C4C)O1)[C@]32C` [12-O-ETHYLJABOROSALACTONE 42], the Activity with Lactuca sativa [1] is reported as 2.7%; in the experiment with Lactuca sativa [2] it was -25.7%; in the experiment with Lactuca sativa [3], -65.1%; in the experiment with Avena sativa [4], 3.5%; in the experiment with Avena sativa [5], -11.2%; in the experiment on Avena sativa [6], -32.2%.
As for `CO[C@@]12C[C@H]3[C@@H](C[C@H]4O[C@]45CC=CC(=O)[C@]35C)[C@@H]3CC[C@@](O)([C@@H]([C@H]4CC(C)=C(C)C(=O)O4)CO1)[C@]32C` [12-O-METHYLJABOROSALACTONE 38], the Activity with Lactuca sativa [1] is on record as -8.7%; in the experiment on Lactuca sativa [2], -22.7%; in the experiment on Lactuca sativa [3] it was -74.7%; in the experiment with Avena sativa [4], 15.3%; with Avena sativa [5] it was 1.5%; with Avena sativa [6], -24.5%.
